# Measurements of several laboratories.
# Lines come from different studies, so protocols differ.
# KIT V559D: Mast/stem cell growth factor receptor Kit (KIT, Homo sapiens, UniProt P10721, V559D)
# KIT D816V: Mast/stem cell growth factor receptor Kit (KIT, Homo sapiens, UniProt P10721, D816V)
# KIT autoinhibited: Mast/stem cell growth factor receptor Kit, autoinhibited (KIT, Homo sapiens, UniProt P10721)
# KIT L576P: Mast/stem cell growth factor receptor Kit (KIT, Homo sapiens, UniProt P10721, L576P)
# KIT: Mast/stem cell growth factor receptor Kit (KIT, Homo sapiens, UniProt P10721)
# KIT T670I/V559D: Mast/stem cell growth factor receptor Kit (KIT, Homo sapiens, UniProt P10721, T670I/V559D)
# KIT D816H: Mast/stem cell growth factor receptor Kit (KIT, Homo sapiens, UniProt P10721, D816H)
# KIT V559D/V654A: Mast/stem cell growth factor receptor Kit (KIT, Homo sapiens, UniProt P10721, V559D/V654A)
Structure (SMILES),target,effect on,method,concentration,remaining binding [%]
CC1CCCN1c1nccc(-c2cnn3ncccc23)n1 (stereo not shown),KIT V559D,binding,,1 µM,100
O=C(NCC1CCOCC1)c1n[nH]cc1NC(=O)c1c(F)cccc1F,KIT D816V,binding,competition with immobilised ligand,1 µM,100
COc1cc(-c2cn(C3CCc4ccccc4N(CC(F)(F)F)C3=O)nn2)ccc1-n1ccc(C)n1 (stereo not shown),KIT autoinhibited,cell-free assay,competition with immobilised ligand,1 µM,100
c1cncc(-c2cccc(Nc3nccc(NC4CCCCC4)n3)c2)c1,KIT L576P,binding,competition with immobilised ligand,10 µM,0
C=CC(=O)N1CCC(C(=O)NCC(=O)N2CCN(c3nc(-c4cnc(N)nc4C(F)F)nc(N4CCOCC4)n3)CC2)CC1,KIT,binding,competition with immobilised ligand,1 µM,93
COc1ccc2c(O[C@@H]3C[C@H]4C(=O)N[C@]5(C(=O)O)CC5/C=C\CCCCC[C@H](NC(=O)OC5CCCC5)C(=O)N4C3)cc(-c3csc(NC(=O)C(C)C)n3)nc2c1C (stereo partly shown),KIT T670I/V559D,cell-free assay,competition with immobilised ligand,1 µM,76
N[C@H]1CCN(c2nccc(-c3cnn4ncccc34)n2)C1,KIT autoinhibited,binding,,1 µM,0
COc1cnc(Nc2cccc(S(N)(=O)=O)c2)nc1N1CCN(c2ccccc2)C(=O)C1,KIT D816H,binding,competition with immobilised ligand,1 µM,55
O=C(NCCCN1CCOCC1)c1ccc(Nc2ncc(Cl)c(-c3ccc(Cl)s3)n2)cc1,KIT,binding,competition with immobilised ligand,1 µM,0.05
CCc1ccccc1C(=O)Nc1n[nH]c2c(C)c(F)c(C3C(C#N)=C(C)N(C)C(C)=C3C#N)cc12,KIT,cell-free assay,competition with immobilised ligand,1 µM,84
CN(CCCC(F)(F)F)c1nccc(-c2cnn3ncccc23)n1,KIT V559D/V654A,binding,,1 µM,100
O=C(O)[C@H]1[C@H](Cn2nnc3ccccc3c2=O)CC[C@@H]1C(=O)c1ccc(OCCC2CCOCC2)cc1,KIT D816H,cell-free assay,competition with immobilised ligand,1 µM,80
CN(C)c1nccc(-c2cnn3ncccc23)n1,KIT autoinhibited,binding,,1 µM,88
Cc1c(C(=O)O)cc(-c2ccc(C3CCNCC3)cc2)c2ccc(-c3ccc(C(F)(F)F)cc3)cc12,KIT V559D,binding,competition with immobilised ligand,1 µM,100
CCN1CCN(Cc2ccc(C(=O)Nc3ccc(C)c(Oc4ccc5c(c4)CC(=O)N5)c3)cc2C(F)(F)F)CC1,KIT,binding,competition with immobilised ligand,1 µM,0.85
F[C@@H]1CCN(c2nccc(-c3cnn4ncccc34)n2)C1,KIT L576P,binding,,1 µM,92
O=C(Nc1c[nH]nc1C(=O)NC1CCNCC1)c1cc(F)cc(F)c1,KIT,binding,competition with immobilised ligand,1 µM,100
CN1CCN(c2ccc(Nc3nccc(-c4cccc([N+](=O)[O-])c4)n3)cc2C(F)(F)F)CC1,KIT V559D/V654A,binding,,10 µM,0
O=C(c1ccc(Nc2ncc(Cl)c(-c3ccc(Cl)s3)n2)cc1)N1CCC(N2CCCC2)CC1,KIT D816H,binding,competition with immobilised ligand,1 µM,7.7
CN1CCN(c2ccc(Nc3nccc(-c4ccccc4)n3)cc2C(F)(F)F)CC1,KIT D816H,binding,,10 µM,17
Cc1cc(NC(=O)c2cccc(S(F)(F)(F)(F)F)c2)cc(-n2ccn3nc(-c4cccnc4)cc23)c1,KIT L576P,cell-free assay,competition with immobilised ligand,1 µM,100
C[C@@H]1CN(c2ccc3ncc(-c4ccc5[nH]nc(C6CC6)c5c4)n3n2)C[C@H](C)O1,KIT,binding,competition with immobilised ligand,0.5 µM,50
CNC(=O)[C@@H]1CC[C@@H](n2c(-c3ccc4cnccc4c3)nc3ccc(C(=O)NCc4cccc(C(N)=O)c4)cc32)C1,"Mast/stem cell growth factor receptor Kit (KIT, Homo sapiens, UniProt P10721, A829P)",binding,competition with immobilised ligand,1 µM,100
Cc1cnc(Nc2ccc(C(=O)N3CCC(N4CCCC4)CC3)cc2)nc1-c1cc2ccccc2s1,KIT V559D,binding,competition with immobilised ligand,1 µM,0.6
COc1cnc(Nc2cccc(S(N)(=O)=O)c2)nc1N1CCN(c2ccccc2)CC1,KIT D816H,binding,competition with immobilised ligand,1 µM,66
COc1ncc2cc3ccccc3nc2c1C#N,KIT D816V,cell-free assay,competition with immobilised ligand,5 µM,95
Cc1cnn2ncc(-c3ccnc(N(C)C)n3)c2c1,KIT T670I/V559D,binding,,1 µM,100
O=C(NCCCN1CCOCC1)c1ccc(Nc2nccc(-c3cc4ccccc4s3)n2)cc1,KIT D816H,binding,competition with immobilised ligand,1 µM,20
CN(C)c1nccc(-c2cnc3ncccn23)n1,KIT D816H,binding,,1 µM,52
O=C(c1ccc(Nc2ncc(Cl)c(-c3cc4ccccc4s3)n2)cc1)N1CCC(N2CCCC2)CC1,KIT T670I/V559D,binding,competition with immobilised ligand,1 µM,17
CCC(=O)N[C@@H]1CC[C@H](C(=O)N(C)c2ccc(-c3nc4ccccc4o3)cc2)C1,KIT autoinhibited,cell-free assay,competition with immobilised ligand,1 µM,93
Nc1ncc2c(n1)-c1c([nH]c3ccc(C#CC4CC4)cc13)CCCC2,KIT T670I/V559D,binding,competition with immobilised ligand,1 µM,94
O=C(Nc1cccnn1)N1CCC(=Cc2cccc(Oc3ccc(C(F)(F)F)cn3)c2)CC1,KIT T670I/V559D,cell-free assay,competition with immobilised ligand,1 µM,96
N#Cc1ccccc1CSc1nnc2c(n1)[nH]c1ccccc12,KIT D816V,binding,competition with immobilised ligand,10 µM,75
C[C@@H](c1ccc(-n2cnc3c(N)ncnc32)cc1)N1CCc2nn(C)c(Cc3ccccc3)c2C1=O,KIT D816V,binding,competition with immobilised ligand,0.1 µM,99
O=C(c1ccc(Nc2nccc(-c3cc4ccccc4s3)n2)cc1)N1CCC(N2CCCC2)CC1,KIT autoinhibited,binding,competition with immobilised ligand,1 µM,66
C[C@@H]1CCN(c2nccc(-c3cnn4ncccc34)n2)C1,KIT D816H,binding,,1 µM,79
